Experimental data as given in ChEMBL document CHEMBL1124161, “4-Hydroxy-3-quinolinecarboxamides with antiarthritic and analgesic activities” (J Med Chem, 1988).
Activity calls are given as the source filed them. The calls are words filed in the database; no cut-off is given here.

What was measured:
[1] = tested on: Mus musculus; assay: Analgesic activity against acetic acid induced writhing test in mouse after peroral administration; format: functional
[2] = tested on: Rattus norvegicus; assay: Anti-arthritis activity against adjuvant-induced arthritis in rats after peroral administration; format: functional
How it was run: (§1)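 Groups of five male Lewis rats, 40–50 days old, given intraplantar injection in right hind paw of 0.6 mg Mycobacterium butyricum in 0.1 mL Bayol 55. Drug given in food from adjuvant day to day 17. Injected and noninjected hind paw volumes measured day 17 against normal controls. ED50 by least-squares curve fitting or Litchfield–Wilcoxon probit.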

[3] = tested on: Rattus norvegicus; assay: Antiinflammatory activity against carrageenan-induced foot edema in rat after peroral administration at 25 mg/kg; IA=Inactive; format: functional, organism-based; set-up: dose 25 mg/kg
[4] = species on record: Rattus norvegicus; assay: Antiarthritis activity against adjuvant-induced arthritis in rats; format: functional; how it was run: as §1
[5] = Mus musculus, po, read-out: ED50
[6] = Rattus norvegicus, po, read-out: ED50

SMILES	ED50 [1, 5] [mg/kg]	further results
O=C(Nc1ncco1)c1cnc2c(C(F)(F)F)cccc2c1O	> 100	–
O=C(NC1=NCCS1)c1cnc2c(C(F)(F)F)cccc2c1O	15	–
CCC(=O)OC(CC)c1nc2c(C(F)(F)F)cccc2c(O)c1C(=O)Nc1nccs1 (stereo in doubt; 103)	–	ED50 [2]: >5 mg/kg; ED50 [1]: >50 mg/kg
O=C(Nc1nccs1)c1c(C(Cl)Cl)nc2c(Cl)cccc2c1O	25	ED50 [3]: inactive
O=C(Nc1nccs1)c1cnc2c(OC(F)(F)F)cccc2c1O	> 50	–
CC(C)C(O)c1nc2c(C(F)(F)F)cccc2c(O)c1C(=O)Nc1ccccn1 (centres undefined)	> 50	ED50 [2, 6]: 5 mg/kg
O=C(Nc1nccs1)c1c(C(Cl)Cl)nc2cc(Cl)ccc2c1O	> 100	–
CCc1nc2c(C(F)(F)F)cccc2c(O)c1C(=O)Nc1ncco1	15	–
CC(O)c1nc2c(C(F)(F)F)cccc2c(O)c1C(=O)Nc1ccccn1 (centres undefined)	> 50	–
O=C(Nn1ccnn1)c1cnc2c(C(F)(F)F)cccc2c1O	> 50	–
O=C(Nc1ccccn1)c1c(C(Cl)Cl)nc2c(C(F)(F)F)cccc2c1O	20	–
O=C(Nc1nccs1)c1c(C(Cl)Cl)nc2c(F)cccc2c1O	25	ED50 [3]: inactive
O=C(Nc1ccccc1)c1cnc2c(C(F)(F)F)cccc2c1O	> 50	–
CCC(O)c1nc2c(C(F)(F)F)cccc2c(O)c1C(=O)Nc1nccs1 (stereo in doubt; 91)	–	ED50 [2]: 0.5 mg/kg; ED50 [1]: 1.8 mg/kg
Cc1cc(NC(=O)c2c(C(F)(F)F)nc3c(C(F)(F)F)cccc3c2O)no1	> 50	–
CC(C)[C@H](N)c1nc2c(C(F)(F)F)cccc2c(O)c1C(=O)Nc1nccs1	> 100	ED50 [2, 6]: ≥ 5 mg/kg
O=C(Nc1nccs1)c1c(C(F)(F)F)nc2ccc(Cl)cc2c1O	> 25	–
Cc1nc2c(C(F)(F)F)cccc2c(O)c1C(=O)Nc1ccccn1	5	–
O=C(NC1CCCCC1)c1cnc2c(C(F)(F)F)cccc2c1O	> 50	–
CCc1nc2c(C(F)(F)F)cccc2c(O)c1C(=O)Nc1nccs1	3	–
O=C(Nc1nccs1)c1c(C(F)F)nc2c(C(F)(F)F)cccc2c1O	5	–
CCC(O)c1nc2c(C(F)(F)F)cccc2c(O)c1C(=O)Nc1nccs1 (stereo in doubt; 90)	–	ED50 [2]: >5 mg/kg; ED50 [1]: >20 mg/kg
COc1ccc2nc(C(F)(F)F)c(C(=O)Nc3nccs3)c(O)c2c1	30	–
CCC(OC(=O)/C=C/c1ccccc1)c1nc2c(C(F)(F)F)cccc2c(O)c1C(=O)Nc1nccs1 (centres undefined)	> 100	ED50 [2, 6]: 10 mg/kg
CCC(O)c1nc2c(C(F)(F)F)cccc2c(O)c1C(=O)Nc1ccccn1 (centres undefined)	20	ED50 [2, 6]: ≥ 15 mg/kg
Cn1nccc1NC(=O)c1cnc2c(C(F)(F)F)cccc2c1O	50	–
O=C(Nc1nccs1)c1cnc2c(SC(F)(F)F)cccc2c1O	> 50	–

SMILES	ED50 [1, 5] [mg/kg]	further results
O=C(Nc1nccs1)c1cnc2c(Cl)cccc2c1O	100	–
CC[C@H](NC(C)=O)c1nc2c(C(F)(F)F)cccc2c(O)c1C(=O)Nc1nccs1	5	ED50 [2, 6]: 1.5 mg/kg
CCCC(=O)OC(CC)c1nc2c(C(F)(F)F)cccc2c(O)c1C(=O)Nc1nccs1 (centres undefined)	4	ED50 [2, 6]: 1.3 mg/kg
CCC(OC(=O)C(C)(C)C)c1nc2c(C(F)(F)F)cccc2c(O)c1C(=O)Nc1nccs1 (centres undefined)	–	ED50 [2, 6]: 15 mg/kg
C[C@H](N)c1nc2c(C(F)(F)F)cccc2c(O)c1C(=O)Nc1nccs1	30	ED50 [2, 6]: 7 mg/kg
O=C(Nc1ccccn1)c1c(C(F)(F)F)nc2c(C(F)(F)F)cccc2c1O	> 20	–
O=C(Nc1nccs1)c1c(C(F)(F)F)nc2cccc(C(F)(F)F)c2c1O	20	–
O=C(Nc1nccs1)c1c(C(Cl)Cl)nc2ccc(Cl)cc2c1O	25	–
O=C(Nc1nc2ccccc2s1)c1c(C(Cl)Cl)nc2c(C(F)(F)F)cccc2c1O	> 25	ED50 [3]: inactive
O=C(Nc1nccs1)c1c(C(F)(F)F)nc2c(Cl)ccc(C(F)(F)F)c2c1O	> 50	–
O=C(Nc1ncco1)c1c(C(F)(F)F)nc2c(C(F)(F)F)cccc2c1O	> 100	–
CCC(OC(=O)c1cccnc1)c1nc2c(C(F)(F)F)cccc2c(O)c1C(=O)Nc1nccs1 (centres undefined)	> 20	ED50 [2, 6]: > 1 mg/kg
CC(C)Cc1nc2c(C(F)(F)F)cccc2c(O)c1C(=O)Nc1nccs1	30	–
CC(O)c1nc2ccccc2c(O)c1C(=O)Nc1nccs1 (centres undefined)	> 100	ED50 [2, 6]: > 5 mg/kg
O=C(Nc1nccs1)c1cnc2ccc(Cl)cc2c1O	50	–
O=C(Nc1nccs1)c1c(C(F)(F)F)nc2c([S+]([O-])C(F)(F)F)cccc2c1O (centres undefined)	20	–
Cn1ccnc1NC(=O)c1cnc2c(C(F)(F)F)cccc2c1O	16	–
CCCC(O)c1nc2c(C(F)(F)F)cccc2c(O)c1C(=O)Nc1nccs1 (centres undefined)	20	ED50 [4]: ≥ 20 mg/kg
Cn1ccnc1NC(=O)c1c(C(Cl)Cl)nc2c(C(F)(F)F)cccc2c1O	> 25	ED50 [3]: inactive
O=C(Nc1nccs1)c1cnc2ccc(C(F)(F)F)cc2c1O	40	–
CCC(=O)OC(c1nc2c(C(F)(F)F)cccc2c(O)c1C(=O)Nc1nccs1)C(C)C (centres undefined)	> 100	ED50 [2, 6]: ≥ 5 mg/kg
O=C(Nc1nccs1)c1c(C(F)(F)F)nc2c(F)cccc2c1O	5	–
CC(C)c1nc2c(C(F)(F)F)cccc2c(O)c1C(=O)Nc1nccs1	5	–
CC(=O)OC(c1nc2c(C(F)(F)F)cccc2c(O)c1C(=O)Nc1nccs1)C(C)C (centres undefined)	> 100	ED50 [2, 6]: ≥ 5 mg/kg
CCC(=O)OC(CC)c1nc2c(C(F)(F)F)cccc2c(O)c1C(=O)Nc1nccs1 (stereo in doubt; 104)	–	ED50 [2]: 0.6 mg/kg; ED50 [1]: 15 mg/kg
CC(Cl)c1nc2c(C(F)(F)F)cccc2c(O)c1C(=O)Nc1nccs1 (centres undefined)	–	ED50 ([1]; read-out: ED50): 25 mg/kg
O=C(Nc1ncccn1)c1cnc2c(C(F)(F)F)cccc2c1O	50	–

SMILES	ED50 [1, 5] [mg/kg]	further results
CCC(OC(=O)c1ccccc1)c1nc2c(C(F)(F)F)cccc2c(O)c1C(=O)Nc1nccs1 (centres undefined)	> 100	ED50 [2, 6]: > 5 mg/kg
CC(C)(C)c1nc2c(C(F)(F)F)cccc2c(O)c1C(=O)Nc1nccs1	> 100	–
Cc1nc2c(C(F)(F)F)cccc2c(O)c1C(=O)Nc1nccs1	4	–
CC(C)c1ccc2ncc(C(=O)Nc3nccs3)c(O)c2c1	25	–
CC(C)C(O)c1nc2c(C(F)(F)F)cccc2c(O)c1C(=O)Nc1nccs1 (centres undefined)	20	ED50 [4]: 0.4 mg/kg
O=C(Nc1nccs1)c1c(C(F)(F)C(F)(F)F)nc2c(C(F)(F)F)cccc2c1O	20	–
O=C(Nc1nccs1)c1cnc2cc(C(F)(F)F)ccc2c1O	100	–
O=C(Nc1nccs1)c1c(C(F)(F)F)nc2c(Cl)cccc2c1O	2	–
CCc1nc2c(C(F)(F)F)cccc2c(O)c1C(=O)Nc1cc(C)on1	> 50	–
CC(O)c1nc2c(C(F)(F)F)cccc2c(O)c1C(=O)Nc1nccs1 (centres undefined)	1.2	ED50 [4]: ≥ 5 mg/kg
O=C(Nc1nccs1)c1c(C(F)(F)F)nc2c(SC(F)(F)F)cccc2c1O	4	–
COc1cccc2c(O)c(C(=O)Nc3nccs3)cnc12	> 50	–
CCc1nc2c(C(F)(F)F)cccc2c(O)c1C(=O)Nc1ccccn1	18	–
O=C(Nc1nccs1)c1c(C(F)(F)F)nc2cc(Cl)ccc2c1O	> 25	–
O=C(Nc1ncc[nH]1)c1cnc2c(C(F)(F)F)cccc2c1O	18	–
O=C(Nc1ncco1)c1c(C(Cl)Cl)nc2c(C(F)(F)F)cccc2c1O	> 25	ED50 [3]: inactive
CCCc1nc2c(C(F)(F)F)cccc2c(O)c1C(=O)Nc1nccs1	15	–
CCc1nc2c(C(F)(F)F)cccc2c(O)c1C(=O)Nc1nccn1C	50	–
O=C(Nc1nccs1)c1c(CCl)nc2c(C(F)(F)F)cccc2c1O	25	ED50 [3]: inactive
O=C(Nc1nccs1)c1cnc2ccccc2c1O	> 10	–
O=C(Nc1nccs1)c1c(C(Cl)Cl)nc2ccccc2c1O	> 25	–
O=C(Nc1nccs1)c1c(C(F)(F)F)nc2cc(C(F)(F)F)ccc2c1O	5	–
O=C(Nc1ccccn1)c1cnc2c(C(F)(F)F)cccc2c1O	> 50	–
O=C(Nc1nccs1)c1c(C(F)(F)F)nc2ccccc2c1O	8	–
O=C(Nc1nccs1)c1c(C(F)(F)F)nc2ccc(C(F)(F)F)cc2c1O	100	–
